Calls of active or inactive are those of the source.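 The calls were made as follows, unless noted: active = inhibition at or above 50% at 10 µM; inactive = inhibition below 50%.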

A short description of test [1]: inhibitors of TNFa-induced NFkB p65 translocation, primary screen, imaging, HUVEC, MLSMR starter and 10KST1 sets (AID 438;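 active = inhibition above 20% together with a positive visual image hit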;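 also: compound added about 3h40 before a 20 min TNFalpha stimulation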;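 as to inhibition: signal is the nuclear over cytoplasmic p65 intensity ratio per well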). To be noted: HUVEC TNFa-induced p65 nuclear translocation; cell count: measured here: nuclei count (cytotoxicity indicator), at 2.08 µM; inhibition: at 2 µM, stronger effect = higher value, 0% TNFa-plus-vehicle, 100% no-TNFa wells.
Test [2] in a line: inhibitors of mutant huntingtin aggregation, primary screen, imaging, exon1htt(103Q)mCFP cells, high-content imaging (AID 483;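 active = visual image review flags a hit and inhibition of aggregation exceeds 20%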;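 also: compound exposure lasted 3 days before fixation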;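 as to nuclei count: percent of the per-plate median nuclei count of sample wells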). To be noted: exon1htt(103Q)mCFP cell line, aggregate imaging, at 2 µM; inhibition of aggregation: stronger effect = higher value; nuclei count: measured here: cell count, toxicity.
Test [3] in a line: inhibitors of E-selectin induction by TNFa, primary screen, imaging, HUVEC, immunofluorescence, MLSMR starter and 10KST1 sets (AID 487;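 active = visually confirmed hit in the image check and inhibition above 20%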;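 as to inhibition: signal is fraction of cell area covered by stained E-selectin grains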;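 as to nuclei count: 100% = median nuclei count of all wells on the same plate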). To be noted: HUVEC TNFalpha-induced E-selectin immunofluorescence imaging, at 2 µM; inhibition: stronger effect = higher value; nuclei count: measured here: cell number, toxicity.
Test [4] has as its target Voltage-gated potassium channel subunit beta-2 (Rattus norvegicus) (UniProt P62483). Description: KvBeta enzyme negative modulators, primary screen, biochemical, NADPH fluorescence (AID 622;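 active = fluorescence slope higher than the sample average by over 3 SD, cut at about -0.22 in these data, passing the limit was not always enough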;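 also: slope of raw intensity against log time taken from 70 to 1610 s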). To be noted: recombinant KvBeta, 4-cyanobenzaldehyde reduction, at 10 µM, stronger effect = higher value.
Test [5] has the same target. Kind of test: KvBeta positive modulators, primary screen, biochemical, NADPH fluorescence (AID 623;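 active = NADPH fluorescence slope more negative than the mean of all samples by about 3 SD, 99.7% confidence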;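 also: fluorescence intensity change per second fitted from 20 to 320 s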). To be noted: Recombinant KvBeta, NADPH fluorescence decrease slope, 10 min; at 10 µM; stronger effect = lower value.
Test [6] concerns the target Muscarinic acetylcholine receptor M4 (Homo sapiens) (UniProt P08173). Kind of test: compounds altering M4/GIRK thallium flux, either direction, primary screen, M4 allosteric agonist project, cell-based, HEK293 M4/GIRK, BTC-AM (AID 625;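 active = fluorescence slope after compound addition differing from the mean of all tested samples at 99.7% confidence, mostly higher but some lower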;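 also: thallium influx through GIRK channels coupled to M4 in HEK293 cells with BTC-AM dye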). To be noted: at 10 µM, actives lie on both sides. In short, it runs like this:
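assay system = HEK293 cells with M4 receptor and GIRK channels | medium = pH 7.3 thallium assay buffer | doses = 10 µM final, single point | timing = cells overnight at 37 °C, BTC-AM loading 1 h, reads 2 min total | signal = BTC-AM fluorescence, 1 Hz kinetic reads | read-out = post-addition slope, 15–24 s, of baseline-normalized fluorescence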

Test [7] in a line: inhibitors of Sendai virus-induced IRF3 signaling, primary screen, TLR/RLR signaling modifier project, cell-based, Sendai virus stimulus, luciferase, 10K MLSCN set (AID 602276).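 Also: firefly luciferase from ISG56 promoter only with Renilla not read in this screen; 0% = Sendai virus plus DMSO and 100% = medium plus DMSO without virus.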 The settings on record: HEK293 RL24 IRF3 luciferase reporter, at 10 µM, stronger effect = higher value.
A short description of test [8]: inhibitors of poly I:C-induced TLR3 signaling, primary screen, cell-based, poly I:C stimulus, luciferase, 10K MLSCN set (AID 602277;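 active = inhibition of the reporter signal at or above 50%; inactive = inhibition below 50%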). To be noted: HEK293-TLR3 RL24 IRF3 luciferase reporter, at 10 µM, stronger effect = higher value.

Muscarinic acetylcholine receptor M4 (Homo sapiens), sequence (P08173 whole entry, looked up): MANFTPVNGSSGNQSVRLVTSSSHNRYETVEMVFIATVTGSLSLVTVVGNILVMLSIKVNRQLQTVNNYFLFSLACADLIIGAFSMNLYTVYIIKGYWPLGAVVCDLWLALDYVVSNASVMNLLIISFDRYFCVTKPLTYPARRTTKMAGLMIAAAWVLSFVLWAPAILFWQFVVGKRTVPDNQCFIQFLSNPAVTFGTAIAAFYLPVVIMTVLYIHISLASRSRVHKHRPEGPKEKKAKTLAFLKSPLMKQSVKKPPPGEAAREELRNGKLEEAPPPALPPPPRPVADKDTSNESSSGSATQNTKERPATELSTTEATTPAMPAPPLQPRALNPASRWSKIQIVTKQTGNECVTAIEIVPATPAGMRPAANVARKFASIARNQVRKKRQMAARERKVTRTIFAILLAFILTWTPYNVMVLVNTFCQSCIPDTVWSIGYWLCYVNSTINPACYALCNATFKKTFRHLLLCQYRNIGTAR
Voltage-gated potassium channel subunit beta-2 (Rattus norvegicus), sequence (P62483 whole entry, looked up): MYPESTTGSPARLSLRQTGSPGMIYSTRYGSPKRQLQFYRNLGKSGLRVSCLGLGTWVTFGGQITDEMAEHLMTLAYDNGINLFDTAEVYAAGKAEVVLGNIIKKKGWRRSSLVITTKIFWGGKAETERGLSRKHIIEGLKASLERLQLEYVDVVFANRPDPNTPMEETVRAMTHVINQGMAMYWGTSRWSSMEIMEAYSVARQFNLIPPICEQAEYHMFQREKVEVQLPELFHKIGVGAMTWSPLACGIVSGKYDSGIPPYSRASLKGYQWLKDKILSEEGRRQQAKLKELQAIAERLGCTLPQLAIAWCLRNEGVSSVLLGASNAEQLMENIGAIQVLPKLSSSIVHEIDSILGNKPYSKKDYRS

Take `Cn1ccnc1C(O)c1ccco1` (centres undefined): the cell count in test [1] came out at 722. For the same molecule, the inhibition was 3.3% (inactive) in test [1], -146% (inactive) in test [3], 15.2% (inactive) in test [7] and 13.2% (inactive) in test [8]. For the same molecule, the inhibition of aggregation in test [2] is -15.7% (inactive). In addition, the nuclei count in test [2] was determined as 97.2%; in test [3], 129%. Moreover, the fluorescence slope was -0.422 (inactive) in test [4] and 0.00477 (inactive) in test [6]. The NADPH fluorescence slope in test [5] was 2.5e-05 (inactive).
In the case of `Cc1nc(C)c(C(=O)Nc2ccc(C)c(F)c2)o1`, in test [1], the cell count was determined as 600. Also, the inhibition in test [1] was -4.5% (inactive); in test [3], -2.7% (inactive); in test [7], 4.25% (inactive); in test [8], -10.3% (inactive). Besides, the inhibition of aggregation in test [2] is 19.4% (inactive). The nuclei count in test [2] was found to be 97.5%; in test [3] it was 120%. The fluorescence slope was -0.335 (inactive) in test [4] and 0.00567 (inactive) in test [6]. In addition, in test [5], the NADPH fluorescence slope is -5.2e-05 (inactive).
In the case of `COC(=O)c1c(-c2ccc(F)cc2)noc1N`, the cell count in test [1] turned out to be 502. Moreover, the inhibition was 5.3% (inactive) in test [1], -2% (inactive) in test [3], -1.09% (inactive) in test [7] and -9.58% (inactive) in test [8]. Further, in test [2], the inhibition of aggregation is -3.7% (inactive). For the same molecule, the nuclei count in test [2] turned out to be 106%; in test [3], 104%. Also, the fluorescence slope was -0.278 (inactive) in test [4] and 0.00633 (inactive) in test [6]. Also, the NADPH fluorescence slope in test [5] was -6.3e-06 (inactive).
With `NC(=O)c1oc2ccc(Cl)cc2c1NC(=O)CN1CCOCC1`, the cell count in test [1] turned out to be 436. In addition, the inhibition is 2.7% (inactive) in test [1], -114% (inactive) in test [3], 4.86% (inactive) in test [7] and 1.98% (inactive) in test [8]. For the same molecule, in test [2], the inhibition of aggregation is 3.6% (inactive). Besides, the nuclei count in test [2] stood at 112%; in test [3], 123%. Further, the results for the fluorescence slope in test [4] and in test [6] were -0.53 (inactive) and 0.00578 (inactive), respectively. For the same molecule, the NADPH fluorescence slope in test [5] was -5.2e-05 (inactive).
As to `Cc1ccc2nc(CSc3nnc(-c4ccco4)n3-c3ccccc3)cc(=O)n2c1`, the cell count in test [1] turned out to be 509. The inhibition in test [1] is -7.8% (inactive); in test [3] it was -175% (inactive); in test [7] it was -11% (inactive); in test [8], -20% (inactive). In test [2], the inhibition of aggregation was -2% (inactive). Besides, the nuclei count in test [2] turned out to be 115%; in test [3] it was 201%. Besides, the figures for the fluorescence slope in test [4] and in test [6] were -0.567 (inactive) and 0.00636 (inactive), respectively. The NADPH fluorescence slope in test [5] is -1.2e-06 (inactive).
Regarding `COc1ccccc1NC(=O)N1CCCC1C(=O)NC1CCCCC1` (centres undefined), the cell count in test [1] was 582. The inhibition in test [1] is 0.4% (inactive); in test [3] it was -19.7% (inactive); in test [7], 15.6% (inactive); in test [8], 11.1% (inactive). In test [2], the inhibition of aggregation is 9% (inactive). The nuclei count in test [2] came to 92.5%; in test [3], 121%. Besides, the fluorescence slope is -0.227 (inactive) in test [4] and 0.00721 (inactive) in test [6]. Further, the NADPH fluorescence slope in test [5] was -2.2e-05 (inactive).
For the molecule `COCc1[nH]nc2c1C(C1C=CCCC1)C(C#N)=C(N)O2` (centres undefined), the cell count in test [1] was determined as 463. Besides, the inhibition in test [1] was 5.7% (inactive); in test [3], -76.2% (inactive); in test [7], 16.7% (inactive); in test [8], 31.6% (inactive). Besides, in test [2], the inhibition of aggregation is -1.8% (inactive). Moreover, the results for the nuclei count in test [2] and in test [3] were 110% and 120%, respectively. Moreover, the fluorescence slope in test [4] was -0.464 (inactive); in test [6], 0.00521 (inactive). Further, in test [5], the NADPH fluorescence slope was -6.2e-05 (inactive).
On to `O=C(c1ccc2c(c1)OCO2)N1CCNc2ccccc2C1`, for which the cell count in test [1] amounted to 518. Moreover, the inhibition in test [1] is -0.5% (inactive); in test [3] it was -14.3% (inactive); in test [7], 8.51% (inactive); in test [8], 2.68% (inactive). Also, the inhibition of aggregation in test [2] is 21.2% (inactive). Also, the nuclei count in test [2] amounted to 91%; in test [3], 85.2%. Also, the fluorescence slope is -0.559 (inactive) in test [4] and 0.00561 (inactive) in test [6]. Further, in test [5], the NADPH fluorescence slope was -3.1e-05 (inactive).
As for `Cc1ccccc1NC(=O)C1CCN(c2cnccn2)CC1`, the cell count in test [1] was 304. Further, the inhibition was 2.2% (inactive) in test [1], -42.9% (inactive) in test [3], 5.1% (inactive) in test [7] and 15.6% (inactive) in test [8]. Moreover, the inhibition of aggregation in test [2] was -10.2% (inactive). For the same molecule, the values for the nuclei count in test [2] and in test [3] were 86.3% and 111%, respectively. Further, the fluorescence slope is -0.543 (inactive) in test [4] and 0.00512 (inactive) in test [6]. Further, the NADPH fluorescence slope in test [5] was -1.5e-06 (inactive).
On to `CC(NC(=O)CSc1n[nH]c(=O)n1C1CC1)C12CC3CC(CC(C3)C1)C2` (centres undefined), for which the cell count in test [1] stood at 563. The inhibition in test [1] is -23% (inactive); in test [3], -5.1% (inactive); in test [7], 7.91% (inactive); in test [8], 23.3% (inactive). Besides, the inhibition of aggregation in test [2] is -6.1% (inactive). For the same molecule, the nuclei count in test [2] was 101%; in test [3], 110%. For the same molecule, the fluorescence slope was -0.378 (inactive) in test [4] and 0.00652 (inactive) in test [6]. In addition, in test [5], the NADPH fluorescence slope was 8.6e-05 (inactive).
Regarding `COc1ccc(OC)c(C2=NOC(C(=O)NCCN3CCOCC3)C2)c1` (centres undefined), in test [1], the cell count was 715. Further, the inhibition in test [1] was -22.4% (inactive); in test [3], -20.4% (inactive); in test [7] it was 17.7% (inactive); in test [8], 25% (inactive). The inhibition of aggregation in test [2] was 12.9% (inactive). The values for the nuclei count in test [2] and in test [3] were 96% and 85.7%, respectively. In addition, the results for the fluorescence slope in test [4] and in test [6] were -0.62 (inactive) and 0.00547 (inactive), respectively. In test [5], the NADPH fluorescence slope was 3.7e-06 (inactive).
For `COc1ccc(-c2nc(N)nc(C)c2Oc2ccccc2Br)c(O)c1`, the cell count in test [1] turned out to be 382. Besides, the inhibition was 6.9% (inactive) in test [1], -64.3% (inactive) in test [3], 10.9% (inactive) in test [7] and 53% (active) in test [8]. Further, the inhibition of aggregation in test [2] was -14% (inactive). Besides, the nuclei count in test [2] is 100%; in test [3] it was 85.6%. Besides, the fluorescence slope is -0.496 (inactive) in test [4] and 0.00571 (inactive) in test [6]. For the same molecule, in test [5], the NADPH fluorescence slope is 6e-05 (inactive).
Regarding `O=C(COc1ccc(Cl)cc1)Nc1ncccn1`, the cell count in test [1] stood at 436. Further, the inhibition in test [1] was -3.8% (inactive); in test [3], -12.3% (inactive); in test [7], 14.4% (inactive); in test [8] it was -0.516% (inactive). Moreover, the inhibition of aggregation in test [2] is 4.3% (inactive). Also, the nuclei count stood at 98.6% in test [2] and 87.1% in test [3]. In addition, the fluorescence slope in test [4] is -0.456 (inactive); in test [6], 0.00491 (inactive). In test [5], the NADPH fluorescence slope is -7.3e-05 (inactive).
As to `CCOC(=O)C1CCN(Cc2ccc(C(=O)OC)cc2)CC1`, in test [1], the cell count was 462. In addition, the inhibition in test [1] was -4.3% (inactive); in test [3] it was 4.3% (inactive); in test [7], 0.779% (inactive); in test [8], 12.5% (inactive). For the same molecule, the inhibition of aggregation in test [2] was -0.6% (inactive). For the same molecule, the nuclei count in test [2] turned out to be 97%; in test [3], 85.6%. Besides, the fluorescence slope was -0.595 (inactive) in test [4] and 0.0043 (inactive) in test [6]. The NADPH fluorescence slope in test [5] was -4.2e-05 (inactive).

The values above are taken from PubChem BioAssay.
